Data on three compounds can be found in ChEMBL document CHEMBL3867454, “Corallocins A-C, Nerve Growth and Brain-Derived Neurotrophic Factor Inducing Metabolites from the Mushroom Hericium coralloides” (J Nat Prod, 2016).

Data set [1] has as its system PC-12. Briefly: Intrinsic neurotrophic activity in rat PC12 cells in conditioned 1321N1 culture medium assessed as neurite outgrowth at 57.8 uM measured after 48 hrs by light microscopy method. In kind it is functional, cell-based.
Data set [2] concerns 1321-N1. Briefly: Induction of NGF secretion in human 1321N1 cells at 19.6 uM after 48 hrs. In kind it is functional, cell-based.
Data set [3] in a line: Upregulation of NGF expression in human 1321N1 cells at 57.8 uM measured after 6 hrs by semiquantitative RT-PCR analysis relative to DMSO-control. In kind it is functional, cell-based. An outline of the steps:
(§1)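 1321N1 astrocytes were grown to confluence on 3.5 cm plates and switched to serum-free DMEM 24 h before compound addition. Primers were specific for GAPDH, NGF (189 bp) and BDNF (101 bp). PCR programs: GAPDH 20 cycles at 60 °C annealing; NGF 30 cycles at 61 °C; BDNF 30 cycles at 58 °C. Products were run on 1% or 2% agarose, with GAPDH as loading control and identity confirmed by sequencing. n = 3 independent experiments.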

The subject of data set [4] is 1321-N1. The experiment in a line: Induction of NGF secretion in human 1321N1 cells at 57.8 uM after 48 hrs. In kind it is functional, cell-based.
The next data set concerns 1321N1 (Homo sapiens). Briefly: Cytotoxicity against human 1321N1 cells assessed as induction of cell death measured after 24 hrs. To be noted: pooled result: one value given for 2 cell lines, strains, targets or settings.
A short description of data set [5]: Upregulation of NGF expression in human 1321N1 cells at 68.9 uM measured after 6 hrs by semiquantitative RT-PCR analysis relative to DMSO-control. In kind it is functional, cell-based. The gist of the method: as §1
A short description of data set [6]: Cytotoxicity against HUVEC measured after 5 days by MTT assay. In kind it is functional, cell-based. As to conditions: Homo sapiens, 120 h.
Data set [7] in a line: Increase in BDNF expression in human 1321N1 cells at 68.9 uM measured after 6 hrs by semiquantitative RT-PCR analysis relative to DMSO-control. In kind it is functional. The gist of the method: as §1
Data set [8] can be described thus: Cytotoxicity against mouse L929 cells measured after 5 days by MTT assay. In kind it is functional, cell-based. To be noted: L929, 120 h. An outline of the steps: (§2)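 Compounds added from 30 μg/mL methanol stocks by serial dilution in 96-well plates. L929 was cultured in DMEM, MCF-7 and KB-3-1 in RPMI-1640, all with 10% FCS, 5% CO2, 37 °C, 5 days. Methanol was the negative control and epothilone A the positive control. IC50 values were derived from the dilution series.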

Data set [9] can be described thus: Antifungal activity against Mucor plumbeus MUCL 49355 measured after 20 to 24 hrs by serial dilution assay. In kind it is functional.
Data set [10] can be described thus: Cytotoxicity against human KB-3-1cells measured after 5 days by MTT assay. To be noted: KB 3-1, 120 h. In kind it is functional, cell-based. The gist of the method:
as §2

Data set [11] in a line: Cytotoxicity against human MCF7 cells measured after 5 days by MTT assay. To be noted: MCF7, 120 h. In kind it is functional, cell-based. The gist of the method:
as §2

In data set [12] the test system is PC-12. The experiment in a line: Intrinsic neurotrophic activity in rat PC12 cells in conditioned 1321N1 culture medium assessed as neurite outgrowth at 19.6 uM measured after 48 hrs by light microscopy method. In kind it is functional, cell-based.
A short description of data set [13]: Increase in BDNF expression in human 1321N1 cells at 19.6 uM measured after 6 hrs by semiquantitative RT-PCR analysis relative to DMSO-control. In kind it is functional. The gist of the method:
as §1

Data set [14] can be described thus: Upregulation of NGF expression in human 1321N1 cells at 19.6 uM measured after 6 hrs by semiquantitative RT-PCR analysis relative to DMSO-control. In kind it is functional, cell-based. An outline of the steps:
as §1

≈ marks a conversion by molar mass, not a printed value. Calls of active or inactive are those of the source. No cut-off for these calls is given here.

For `COc1cc2c(c(O)c1C/C=C(\C)CC/C=C(\C)C(=O)O)COC2=O`, the result with PC-12 [1], in the data set on 1321-N1 [2] and with 1321-N1 [4] was Active. Besides, the fold change (FC) in data set [3] came out at 3. For the same compound, in the data set with 1321N1 (Homo sapiens), the MNTC at 24 h came to 57.8 µM.
`COc1cc2c(c(O)c1C/C=C(\C)CCC=C(C)C)CN(CCc1ccc(O)cc1)C2=O`: the fold change (FC) in data set [5] was determined as 2; in [7] it was 1.5. The IC50 amounted to 2.1 µM in data set [6], 14.7 µM in data set [8], 11.5 µM in data set [10] and 9.2 µM in data set [11]. Further, in data set [9], the lowest concentration to inhibit growth (MIC) was 57.4 µM (≈ 25 µg/mL). In the data set with 1321N1 (Homo sapiens), the MNTC at 24 h came out at 68.9 µM.
For the compound `COc1cc2c(c(O)c1C/C=C(\C)CCC=C(C)C)CN(CCc1c[nH]c3ccccc13)C2=O`, the result in the data set on PC-12 [12], in the data set with 1321-N1 [2] and in the data set on 1321-N1 [4] was Active. Also, the “fold change (FC)” value in data set [13] worked out at 1.9; in [14], 5. For the same compound, the MNTC at 24 h with 1321N1 (Homo sapiens) worked out at 19.6 µM.
